Assay results reported in ChEMBL document CHEMBL4699663, “Design, synthesis, and biological activity of novel semicarbazones as potent Ryanodine receptor1 inhibitors of Alzheimer's disease” (Bioorg Med Chem, 2021).
In brackets after ≈: the same amount, converted by molar mass. Activity calls are given as the source filed them. The rule behind the calls is not given here.

Experiments:
Homo sapiens [1] = organism: Homo sapiens; assay: Inhibition of RYR-1 R614C mutant (unknown origin) expressed in cells assessed as inhibition of store overload-induced Ca2+ release at 10 uM after 3 mins by fura-2AM dye based microscopic analysis relative to control; type: cell-based
Homo sapiens [2] = organism: Homo sapiens; assay: Inhibition of RYR-1 R614C mutant (unknown origin) expressed in cells assessed as inhibition of store overload-induced Ca2+ release at 3 uM after 3 mins by fura-2AM dye based microscopic analysis relative to control; type: cell-based
Homo sapiens [3] = organism: Homo sapiens; assay: Inhibition of RYR-1 R614C mutant (unknown origin) expressed in cells assessed as inhibition of store overload-induced Ca2+ release after 3 mins by microscopic analysis; type: cell-based; conditions: dose microM 0.1-10, time 3.0 min
Homo sapiens [4] = organism: Homo sapiens; assay: Inhibition of RYR-1 R614C mutant (unknown origin) expressed in cells assessed as inhibition of store overload-induced Ca2+ release at 0.1 uM after 3 mins by fura-2AM dye based microscopic analysis relative to control; type: cell-based
[5] = molecular target: Acetylcholinesterase (Electrophorus electricus) (UniProt O42275); assay: Inhibition of electric eel AChE at 5 uM using acetylthiocholine iodide as substrate preincubated with enzyme for 30 mins followed by substrate addition and measured for 10 mins by Ellman's method relative to control; conditions: time 40.0 min
How it was run: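 Electrophorus electricus AChE at 0.25 U/mL, with 60 µM DTNB in 0.05 M phosphate buffer pH 8, was incubated 30 min with the DMSO-dissolved inhibitor. The reaction was then started with 1.5 mM acetylthiocholine iodide and read at 412 nm for 10 min. Percent inhibition was taken from reaction rates versus control, from three experiments run in triplicate.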

Homo sapiens [6] = organism: Homo sapiens; assay: Inhibition of RYR-1 R614C mutant (unknown origin) expressed in cells assessed as inhibition of store overload-induced Ca2+ release at 0.1 uM after 3 mins by fura-2AM dye based microscopic analysis; type: cell-based
Homo sapiens [7] = organism: Homo sapiens; assay: Inhibition of RYR-1 R614C mutant (unknown origin) expressed in cells assessed as inhibition of store overload-induced Ca2+ release at 3 uM after 3 mins by fura-2AM dye based microscopic analysis; type: cell-based
Homo sapiens [8] = organism: Homo sapiens; assay: Inhibition of RYR-1 R614C mutant (unknown origin) expressed in cells assessed as inhibition of store overload-induced Ca2+ release at 10 uM after 3 mins by fura-2AM dye based microscopic analysis; type: cell-based
[9] = Kinetic aqueous solubility of the compound in PBS at pH 7.4 by turbidimetric analysis; type: physicochemical; conditions: read-out: Kinetic_solubility
How it was run: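 Turbidimetric kinetic solubility: DMSO stocks were diluted 100-fold into PBS pH 7.4, giving eight final concentrations (1.6–200 mM as printed). After 2 h incubation, absorbance was read at 540 nm. Wells above blank mean + 3 SD counted as turbid, and the highest clear concentration was taken as the solubility.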

Mus musculus [10] = assay: Improvement in learning and spatial memory in SPF grade FAD mouse assessed as swimming time on target zone at 3.2 mg/kg, ip measured 24 hrs post trial training by probe test (reference value: 23.1 +/- 1.1 %); type: functional
Mus musculus [11] = assay: Cognitive enhancing effect in SPF grade FAD mouse assessed as reduction in mean escape latency time at 3.2 mg/kg, ip measured on day 3 by Morris water maze test (reference value: 35.59 sec); type: functional; conditions: time 3 day
How it was run: (§1)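 Mixed-sex FAD mice, 5 months old at dosing, given 3.2 mg/kg intraperitoneally in DMSO (1.12 mg/ml) daily for 30 days; controls got the same volume of DMSO. Morris water maze training started after dosing. Mice entered the water facing the wall from four entry points in turn, and time to find and climb the platform was recorded. Data are mean ± SD, analysed by ANOVA.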

Mus musculus [12] = assay: Cognitive enhancing effect in SPF grade FAD mouse assessed as reduction in mean escape latency time at 3.2 mg/kg, ip measured on day 4 by Morris water maze test (reference value: 31.99 sec); type: functional; conditions: time 4 day; how it was run: as §1
[13] = Toxicity in SPF grade FAD mouse assessed as effect on body weight at 3.2 mg/kg, ip administered for 30 consecutive days; type: organism-based; conditions: in vivo, 720 h, time 30 day
How it was run: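 Mixed-sex FAD mice, 5 months old, were given 3.2 mg/kg/day intraperitoneally in DMSO (1.12 mg/ml) for 30 consecutive days; controls received the same volume of DMSO. Body weight was measured daily during dosing and reported as mean ± SD (n = 7).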

Mus musculus [14] = assay: Cognitive enhancing effect in SPF grade FAD mouse assessed as reduction in mean escape latency time at 3.2 mg/kg, ip measured on day 2 by Morris water maze test (reference value: 36.72 sec); type: functional; conditions: time 2 day; how it was run: as §1

Sequence of Acetylcholinesterase (Electrophorus electricus) (O42275 24-633 limits assumed): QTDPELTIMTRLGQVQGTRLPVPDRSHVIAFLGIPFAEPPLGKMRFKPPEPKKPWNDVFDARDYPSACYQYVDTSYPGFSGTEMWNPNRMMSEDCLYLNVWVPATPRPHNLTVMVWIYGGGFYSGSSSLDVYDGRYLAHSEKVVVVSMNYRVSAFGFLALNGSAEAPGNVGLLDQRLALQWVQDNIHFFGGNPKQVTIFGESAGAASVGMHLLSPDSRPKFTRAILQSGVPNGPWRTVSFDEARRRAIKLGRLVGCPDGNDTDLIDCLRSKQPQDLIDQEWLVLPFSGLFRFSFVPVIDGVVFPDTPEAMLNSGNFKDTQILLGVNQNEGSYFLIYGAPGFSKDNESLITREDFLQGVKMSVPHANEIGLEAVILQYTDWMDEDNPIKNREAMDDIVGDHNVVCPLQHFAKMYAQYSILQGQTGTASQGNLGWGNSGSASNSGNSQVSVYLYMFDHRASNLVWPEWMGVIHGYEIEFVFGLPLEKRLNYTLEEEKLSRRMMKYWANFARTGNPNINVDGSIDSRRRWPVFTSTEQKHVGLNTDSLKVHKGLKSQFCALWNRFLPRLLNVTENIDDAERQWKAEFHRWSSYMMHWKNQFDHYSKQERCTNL

Row | SMILES | inhibition (Homo sapiens [1]) [%] | inhibition (Homo sapiens [2]) [%] | inhibition (Homo sapiens [3]) | inhibition (Homo sapiens [4]) [%] | other results
1 | O=C(N/N=C/c1ccc(-c2ccc([N+](=O)[O-])cc2)o1)Nc1ccc(Br)cc1 | 52.9 | 31.3 | Dose-dependent effect | 13.2 | –
2 | O=C(NCc1ccccc1F)N/N=C/c1ccc(-c2ccc([N+](=O)[O-])cc2)o1 | 44.6 | 26.1 | Dose-dependent effect | – | –
3 | O=C(NCc1cccc(F)c1)N/N=C/c1ccc(-c2ccc([N+](=O)[O-])cc2)o1 | 72.1 | 25.8 | Dose-dependent effect | – | inhibition [5]: 33.6%
4 | Cc1ccccc1NC(=O)N/N=C/c1ccc(-c2ccc([N+](=O)[O-])cc2)o1 | – | – | – | – | inhibition (Homo sapiens [6]): inactive; inhibition [5]: 18.2%; inhibition (Homo sapiens [7]): inactive; inhibition (Homo sapiens [8]): inactive
5 | O=C(N/N=C/c1ccc(-c2ccc([N+](=O)[O-])cc2)o1)Nc1ccccc1C(F)(F)F | 55.5 | 30.1 | Dose-dependent effect | 12.6 | –
6 | O=C(N/N=C/c1ccc(-c2ccc([N+](=O)[O-])cc2)o1)n1ccnc1 | 68.2 | 48.4 | Dose-dependent effect | 26.1 | –
7 | Cc1cccc(NC(=O)N/N=C/c2ccc(-c3ccc([N+](=O)[O-])cc3)o2)c1 | 34.6 | 15.2 | Dose-dependent effect | 10.7 | –
8 | O=C(N/N=C/c1ccc(-c2ccc([N+](=O)[O-])cc2)o1)Nc1cccc(Br)c1 | 67.1 | 67.1 | Dose-dependent effect | 26.7 | –
9 | CN(/N=C/c1ccc(-c2ccc([N+](=O)[O-])cc2)o1)C(=O)c1cncn1C | 82.5 | 70.5 | Dose-dependent effect | 24.5 | solubility kinetic [9]: 480 µM (≈ 170 µg/mL); inhibition [5]: 14.3%
10 | CN(/N=C/c1ccc(-c2ccc([N+](=O)[O-])cc2)o1)C(=O)n1ccnc1 | 74.9 | 53.5 | Dose-dependent effect | 23 | –
11 | O=C(NCc1ccc(Cl)c(Cl)c1)N/N=C/c1ccc(-c2ccc([N+](=O)[O-])cc2)o1 | 37.2 | 25.3 | Dose-dependent effect | – | –
12 | O=C(N/N=C/c1ccc(-c2ccc([N+](=O)[O-])cc2)o1)Nc1ccccc1 | 93.9 | 35.8 | Dose-dependent effect | 15.9 | solubility kinetic [9]: 60 µM (≈ 21 µg/mL); inhibition [5]: 19.3%
13 | Cc1ccc(CNC(=O)N/N=C/c2ccc(-c3ccc([N+](=O)[O-])cc3)o2)cc1 | 35.4 | – | Dose-dependent effect | – | –
14 | O=C(N/N=C/c1ccc(-c2ccc([N+](=O)[O-])cc2)o1)Nc1ccccc1Br | 67.1 | 38.5 | Dose-dependent effect | 20.1 | –
15 | O=C(N/N=C/c1ccc(-c2ccc([N+](=O)[O-])cc2)o1)c1cnc[nH]1 | 93.7 | 77.2 | Dose-dependent effect | 31.5 | solubility kinetic [9]: 580 µM (≈ 189 µg/mL); inhibition [5]: 24.8%; Activity (Mus musculus [10]): 35.7%; Time (Mus musculus [11]): 25.12 s; Time (Mus musculus [12]): 16.23 s; Activity [13]: Non-Toxic; Time (Mus musculus [14]): 29.89 s
16 | O=C(NCc1ccccc1)N/N=C/c1ccc(-c2ccc([N+](=O)[O-])cc2)o1 | 48.6 | 23.1 | Dose-dependent effect | – | –
17 | O=C(NCc1ccc(Cl)cc1)N/N=C/c1ccc(-c2ccc([N+](=O)[O-])cc2)o1 | 70.4 | 48.6 | Dose-dependent effect | 27.1 | –
18 | O=C(N/N=C/c1ccc(-c2ccc([N+](=O)[O-])cc2)o1)Nc1ccc([N+](=O)[O-])cc1 | 32 | 14.1 | Dose-dependent effect | – | –
19 | O=C(NCc1ccc(F)cc1)N/N=C/c1ccc(-c2ccc([N+](=O)[O-])cc2)o1 | 76.1 | 35.1 | Dose-dependent effect | 23.6 | –
20 | O=C1CN(/N=C/c2ccc(-c3ccc([N+](=O)[O-])cc3)o2)C(=O)N1 | 94.2 | 73.1 | Dose-dependent effect | 30.8 | inhibition [5]: 0.1%
21 | O=C(NCc1ccc(Cl)cc1Cl)N/N=C/c1ccc(-c2ccc([N+](=O)[O-])cc2)o1 | 16.2 | – | Dose-dependent effect | – | inhibition [5]: 8.9%
22 | O=C(N/N=C/c1ccc(-c2ccc([N+](=O)[O-])cc2)o1)Nc1ccccc1Cl | 50.1 | 25.1 | Dose-dependent effect | – | –
23 | O=C1CN(/N=C/c2ccc(-c3ccc([N+](=O)[O-])cc3)o2)C(O)=N1 [DANTROLENE] | – | – | – | – | solubility kinetic [9]: 560 µM (≈ 176 µg/mL)
24 | O=C(NCc1cccc(Cl)c1Cl)N/N=C/c1ccc(-c2ccc([N+](=O)[O-])cc2)o1 | 30.6 | – | Dose-dependent effect | – | –
25 | O=C(NCc1ccc(C(F)(F)F)cc1)N/N=C/c1ccc(-c2ccc([N+](=O)[O-])cc2)o1 | 53.1 | 27.9 | Dose-dependent effect | 19.7 | –
26 | O=C(N/N=C/c1ccc(-c2ccc([N+](=O)[O-])cc2)o1)Nc1ccccc1OC(F)(F)F | 57.1 | 20.4 | Dose-dependent effect | – | –
27 | COc1ccccc1NC(=O)N/N=C/c1ccc(-c2ccc([N+](=O)[O-])cc2)o1 | 30.6 | – | Dose-dependent effect | – | –
28 | Cc1ccc(NC(=O)N/N=C/c2ccc(-c3ccc([N+](=O)[O-])cc3)o2)cc1 | 29.5 | 10.8 | Dose-dependent effect | – | –
